Entries after “also recorded” stand apart in the source; their conditions may differ. Strand notation (5' to 3'): a small letter for the sugar, then the base; units joined by * are phosphorothioate-linked, units joined directly phosphodiester-linked; [ ] holds rarer units or linkages, { } end groups; capitals alone tell only the bases. [tcDNA-N] = tricyclo-DNA nucleotide (N: the base); m = 2'-O-methyl

The nature of data set [1]: DLS analysis of ASOs in PBS. The class given is physicochemical. The following applies: 1 mM ASO in PBS, each measured 3 times.
Data set [2] can be described thus: DLS after incubation with physiological albumin solution. Particulars: equal volume BSA 4.25 g/dL in PBS, 1 h at 37 °C, diluted 10x before DLS. It counts as physicochemical.
Data set [3] deals with Differentiated C2C12 cells. The data set can be described thus: Uptake of FITC-labelled ASOs with SR ligands. It counts as cell-based, murine. The following applies: ligand pretreatment 1 h, then FITC-ASO 200 nM for 4 h. Summed up: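 C2C12 cells were grown in DMEM with 10% FBS, then differentiated 3-4 days in DMEM with 2% horse serum (2.5x10⁴/cm²). Cells were pretreated 1 h with scavenger-receptor ligands or control polyanions at 100 μg/ml. They were then given FITC-2'OMePS or FITC-tcDNA (200 nM) for 4 h, washed, and methanol-fixed (-20 °C, 10 min). Mean fluorescence intensity came from microscopy images; one-way ANOVA, mean ± SEM.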

Data set [4] can be described thus: TEM visualization of self-assembled nanoparticles. The class given is physicochemical. Particulars: Fig. S3.
Data set [5] has as its system class A scavenger receptor subtypes (SCARAs). Kind of data set: PPMO splice-switching activity. The class given is cell-based, murine. Particulars: for Effect of SR ligand or control on splice-switching activity of PPMO: differentiated C2C12, ligand 50 μg/ml for 1 h before PPMO 500 nM for 4 h in Opti-MEM, then 20 h, nested RT-PCR.
Another data set has as its target T1, SCARA1 (Mus musculus, UniProt P30204).
T1 sequence (P30204 1-351 limits assumed): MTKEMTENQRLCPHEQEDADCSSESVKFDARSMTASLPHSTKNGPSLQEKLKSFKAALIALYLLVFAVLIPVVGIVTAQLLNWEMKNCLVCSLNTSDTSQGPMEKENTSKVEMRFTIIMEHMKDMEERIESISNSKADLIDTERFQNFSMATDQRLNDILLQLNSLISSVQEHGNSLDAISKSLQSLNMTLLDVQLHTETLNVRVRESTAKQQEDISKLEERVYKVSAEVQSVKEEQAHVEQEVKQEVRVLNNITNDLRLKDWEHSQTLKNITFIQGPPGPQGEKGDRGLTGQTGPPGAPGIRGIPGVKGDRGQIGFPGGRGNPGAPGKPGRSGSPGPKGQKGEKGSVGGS
Kind of data set: Dmd exon 23 skipping. The class given is in vivo, mice. The following applies: 10 mg/kg intravenous, 1 week, n=4, qPCR. Summed up:
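SCARA1-/- and C57BL/6 mice (14 months old, n = 4) received 10 mg/kg peptide–PMO conjugate in 0.9% saline via tail vein. After one week, tibialis anterior, diaphragm and heart were snap-frozen. Multiplex Taqman qPCR on 25 ng cDNA used FAM primers spanning exon 20-21 and HEX primers spanning exon 23-24. Skipping percentage came from normalising exon 23-24 to exon 20-21 amplification.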
(In general: In qPCR the cycle at which signal appears reflects the starting amount.)

Data set [6] can be described thus: Critical micelle concentration by dye micellization method. The following applies: eosin Y 0.019 mM, absorbance at 542 nm, rounded value. It counts as physicochemical.
Data set [7] is described as follows: Zeta potential measurement. The class given is physicochemical.
The nature of data set [8]: Uptake and activity comparison of fluorescently labelled ASOs. It counts as cell-based. Particulars: Fig. S4.

“2’OMe: 2’Omethyl phosphorothioate ASO 5’- GGCCAAACCUCGGCUUACCU-3’, synthesized by IDT (antisense mG*mG*mC*mC*mA*mA*mA*mC*mC*mU*mC*mG*mG*mC*mU*mU*mA*mC*mC*mU)”: in [1], the “DLS population profile (peaks)” value is recorded as “predominant peak was of singular molecules” and the “DLS size of predominant peak (singular molecules)” value is “around 2 nm”. For the same substance, the “DLS particulate peaks in albumin model” value in [2] is “failed to do so”. In data set [3], the “Uptake in the presence of fucoidin and dextran sulfates” value is reported as “only partially inhibited”.
For RXRRBRRXR YQFLI RXRBRXRB [Pip6a-PMO], the “Nanoparticle formation and relative size by TEM” value in data set [4] is listed as “spontaneously forms nanoparticles; also recorded: smaller than B-PMO nanoparticles”. The “Uptake in the presence of SR ligands” value in [5] (Fig. S3) is listed as “significantly inhibited”. For the same substance, on SCARA1, the “Exon 23-skipping activity in SCARA1 knock-out versus wild-type mice, diaphragm” value is “significantly reduced” and the “Exon 23-skipping activity in SCARA1 knock-out versus wild-type mice, heart” value is “significantly reduced”.
For RXRRBRRXRRBRXB [PPMO], the “DLS population profile (peaks)” value in data set [1] was “two peaks, one for singular molecules and one representing a particulate population”. The “DLS particulate peaks in albumin model” value in [2] is reported as “high intensity particulate peaks”. For the same substance, the “Critical micelle concentration (CMC)” value in [6] is given as “about 1.4 μM”. For the same substance, the Zeta potential is -1.21 ± 0.63 in data set [7] (in PBS), -3.48 ±2.31 in data set [7] (in serum-free medium) and 10 ± 2.70 in [7] (in water). In [8], the “Extent of uptake relative to other chemistries” value is “several folds higher uptake than the other two chemistries”.
For chondroitin sulfate, the “Effect of SR ligand or control on splice-switching activity of PPMO” value in data set [5] is listed as “no effect”.
With dextran sulfate, the “Effect of SR ligand or control on splice-switching activity of PPMO” value in data set [5] is “completely inhibited”.
On the same count and under the same terms, then fucoidin sulfate, with “completely inhibited”.
Turning to “tcDNA: phosphorothioated tricyclo DNA 5’-AACCTCGGCTTACCT-3’, synthesized by SYNTHENA (all [tcDNA-N], all phosphorothioate, methylation of C not given here)”, the “Extent of uptake relative to other chemistries” value in [8] was “significantly higher than that of 2’OMe”.

For the origin of these results see paper PMC6415796 (Nano letters, 2015).
